One data set concerns the target T1, NPP6 (Homo sapiens, UniProt Q6UWR7).
T1 sequence (Q6UWR7 23-440): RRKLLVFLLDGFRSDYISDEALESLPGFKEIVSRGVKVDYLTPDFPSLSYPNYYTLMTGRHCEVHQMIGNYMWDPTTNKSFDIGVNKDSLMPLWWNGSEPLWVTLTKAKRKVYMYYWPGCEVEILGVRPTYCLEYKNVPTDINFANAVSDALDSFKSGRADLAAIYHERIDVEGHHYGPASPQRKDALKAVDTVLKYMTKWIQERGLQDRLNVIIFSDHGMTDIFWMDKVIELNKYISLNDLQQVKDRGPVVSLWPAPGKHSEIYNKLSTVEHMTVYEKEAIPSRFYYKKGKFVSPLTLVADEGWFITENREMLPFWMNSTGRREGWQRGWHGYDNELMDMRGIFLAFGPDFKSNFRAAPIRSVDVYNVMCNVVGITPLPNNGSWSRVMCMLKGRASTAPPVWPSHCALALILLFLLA
In words: NPP6 inhibition assay. Format: biochemical. The conditions noted are these: read-out: NPP6 Activity, % control (10μM). In short, it runs like this:
(§1)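 Recombinant purified NPP6 or NPP7 (8.3 nM final) was incubated with pNPPC (10 µM) and a single 10 µM compound concentration. Liberated p-nitrophenol was read at 405 nm for up to 1 h, within the linear range. Activity was normalized to vehicle control.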

The next data set addresses T2, NPP7 (Homo sapiens, UniProt Q6UWV6).
T2 sequence (Q6UWV6 22-458): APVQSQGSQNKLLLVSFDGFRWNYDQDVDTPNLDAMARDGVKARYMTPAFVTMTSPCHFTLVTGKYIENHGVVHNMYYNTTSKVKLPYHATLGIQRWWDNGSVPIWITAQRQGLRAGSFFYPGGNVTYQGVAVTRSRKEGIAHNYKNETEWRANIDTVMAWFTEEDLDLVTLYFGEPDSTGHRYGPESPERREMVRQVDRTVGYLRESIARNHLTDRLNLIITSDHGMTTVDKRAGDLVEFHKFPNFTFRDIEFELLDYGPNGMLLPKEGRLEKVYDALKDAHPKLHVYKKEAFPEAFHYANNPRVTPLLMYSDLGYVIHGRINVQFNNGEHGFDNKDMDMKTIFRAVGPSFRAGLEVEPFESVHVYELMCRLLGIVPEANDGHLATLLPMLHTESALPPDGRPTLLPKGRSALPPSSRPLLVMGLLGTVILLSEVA
Put plainly: NPP7 inhibition assay. Format: biochemical. The conditions noted are these: read-out: NPP7 Activity, % control (10μM). In short, it runs like this:
as §1

A short description of data set [1]: Pharmacokinetics after i.v. bolus. It counts as in vivo, Sprague-Dawley rats. The conditions noted are these: rat. In short, it runs like this:
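Male Sprague–Dawley rats (250–275 g) fitted with jugular and femoral catheters received a single 5.8 mg/kg i.v. femoral bolus; drug was dissolved in propylene glycol and diluted in rat plasma. Jugular blood was drawn from 5 to 1440 min into lithium heparin. Plasma was butanol-extracted at pH 4.0 with internal standard and quantified by LC-MS/MS on a C8 column. Non-compartmental analysis gave AUC (trapezoidal), CL=dose/AUC, MRT=AUMC/AUC and Vdss=CL×MRT.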

In data set [2] the target is recombinant, purified human ATX (Homo sapiens, UniProt Q13822). In words: ATX IC50 and mechanism of inhibition. It counts as biochemical. In short, it runs like this:
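Recombinant purified human ATX with FS3 (1 µM final) in Tris 50 mM, NaCl 140 mM, KCl 5 mM, CaCl2 1 mM, MgCl2 1 mM, pH 8.0, plus 15 µM fatty-acid-free BSA. IC50 came from full dose-responses. For mechanism, FS3 was varied 0.3–20 µM at three inhibitor levels including zero.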

The test system of another data set is Swiss mice. Put plainly: Acute murine toxicity study. It counts as in vivo. The conditions noted are these: 1-10-30 mg/kg/day for 10 days.
A further data set has as its system MM1 hepatoma cells. In words: MM1 cell invasion of HUVEC monolayers. Format: cell-based, rat. In short, it runs like this:
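HUVECs (passage 7, 1.3×10^5/well) were grown on 0.2% gelatin for two days to confluence. Rat MM1 hepatoma cells, calcein AM-labelled (2 µg/mL, 2 h), were seeded at 5×10^4/well. Invasion ran 24 h in MCDB-131 with 1% serum, with or without 1.5 µM LPC (BSA-complexed, 30 µM BSA final). After five PBS rinses and formalin fixation, flattened cells beneath the monolayer were counted in ≥5 fields at 100×.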

The subject of another data set is plasma LPA. In words: Plasma LPA levels after i.v. bolus. The conditions noted are these: rat, i.v. 5.8 mg/kg, first rapid decrease. It counts as in vivo, Sprague-Dawley rats.
Data set [3] concerns the target T3, ATX (Homo sapiens, UniProt Q13822). In words: Inhibition of LPA production from ADMAN-LPC by ATX. It counts as biochemical. The conditions noted are these: compound 3 μM, 0.5 μM ADMAN-LPC, 100 nM ATX. In short, it runs like this:
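ADMAN-LPC (0.5 µM final) was incubated with 100 nM ATX, with or without 3 µM test compound, at 37 °C for 4 h. Lipids were extracted and separated by silica TLC in CHCl3/MeOH/NH4OH (60:35:8). Fluorescent LPC and LPA bands were visualized under a UV imager.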

Data set [4] deals with T3, ATX. In words: Inhibition of pNP-TMP hydrolysis by ATX. Format: biochemical. The conditions noted are these: compound 10 μM, 5 mM pNP-TMP, 4 nM ATX; compared with LPA 18:1 10 μM. In a few lines: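 Reactions held 4 nM ATX and 5 mM pNP-TMP, with vehicle or 10 µM test compound, in Tris 50 mM/NaCl 140 mM/KCl 5 mM/CaCl2 1 mM/MgCl2 1 mM, pH 8.0. They ran at 37 °C with absorbance monitored at 405 nm.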

The mark [5] stands for this setting: male, Sprague-Dawley, plasma, iv, 5.8 mg/kg.

Each structure is given as a SMILES string.

Usually MRT stands for a mean duration of stay, worked out from the concentration-time curve. Usually clearance stands for the rate of elimination divided by the concentration. Usually half-life stands for the time needed for the level to fall by half in the phase considered. A low value points to fast loss.

As to `CCCCCCCCCCCCCC(=O)Nc1ccc(CP(=O)(O)O)cc1` [Compound S32826, 4-tetradecanoylaminobenzyl phosphonic acid], the remaining activity at 10 µM at NPP6 was 102%; at NPP7, 101%.

In [1] (setting [5]), `CCCCCCCCCCCCCCCc1ccc(CP(=O)(O)O)cc1` [Compound 22, 4-pentadecylbenzylphosphonic acid] gave an MRT of 7.6 h and a clearance of 8.6 ± 0.5 mL/min/kg. Besides, in data set [1] (male, Sprague-Dawley, plasma, iv, 5.8 mg/kg, terminal half-life, i.v. 5.8 mg/kg), the half-life is 10 h. Further, the “mean plasma residence time” value in data set [1] (i.v. 5.8 mg/kg) is 7.6 ± 0.5 h. Also, the “ATX Mechanism of Inhibition” value in data set [2] (FS-3 substrate 0.3-20 μM, inhibitor 0, 0.5x, 2x IC50) is on record as “Mixed”. Further, the “ATX Ki′” value in [2] (affinity for enzyme substrate complex, FS-3) is 280 nM. Besides, the death entry with Swiss mice was “No death was detected in any of the groups”. For the same compound, the “non-observable adverse effect level” value in the data set on Swiss mice (i.p.) is greater than 10 mg/kg. In the data set on MM1 hepatoma cells (compounds alone, without LPC), the “basal rate of invasion of HUVEC monolayer” value was “did not reduce”. For the same compound, the “LPC-dependent invasion of the HUVEC monolayer” value with MM1 hepatoma cells (with 1.5 μM LPC, 24 h) is given as “dose-dependently inhibited”. Moreover, in the data set on plasma LPA, the “time of nadir of plasma LPA levels” value came to 60 min. On ATX [3], the “inhibition of hydrolysis of ADMAN-LPC (LPA production)” value is reported as “inhibited”. Also, the “inhibition of hydrolysis of pNP-TMP” value against ATX [4] is given as “inhibit the hydrolysis”.

Values taken from publication PMC3517046 (ChemMedChem, 2011).
